Data on two compounds can be found in publication PMC5774476 (Drug Design, Development and Therapy, 2018).

Like-named read-outs stand apart in the source and are kept apart here.

The conditions of series [1]: IC50 slightly higher than that of chloroquine; cited from earlier work.
The next series has as its system WiDR cells. In words: MTT cytotoxicity assay on WiDR colorectal cancer cells. It counts as cell-based. The note with it: for IC50: Homo sapiens, WiDr, 24 h; for SI (selectivity index): ratio of IC50 in Vero versus that in WiDR cells, selective if >3. An outline of the steps: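 WiDR cells grown in RPMI 1640 with 0.1 mg/mL streptomycin (5% CO2, 37°C); confluent cells seeded 1×10^4/well for 24 h, then exposed 24 h to test compound (1% DMSO solution diluted in medium) at 3.906–500 µg/mL. MTT 4 h, formazan dissolved overnight in 10% SDS/0.01 N HCl, A595. Viability vs untreated and cell-free controls; IC50 by probit, mean of three experiments; SI = Vero IC50/WiDR IC50.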

With `O=c1c2ccc(O)cc2oc2c(O)c(O)ccc12` [Compound 5, 3,4,6-trihydroxyxanthone], the antimalarial activity result in series [1] is “good antimalarial activity”. The IC50 in the series with WiDR cells (read-out: IC50 (µM) WiDR) came out at 37.8 ± 10.6 µM; in the series with WiDR cells (read-out: IC50 (µg/mL) WiDR), 9.23 ± 2.58 µg/mL. In addition, in the series with WiDR cells (WiDR cell line), the “cytotoxicity category (CSIR criteria)” value was “moderate (moderate (6.25 µg/mL < mean IC50 <15 µg/mL))”. The “cytotoxic activity (in words)” value with WiDR cells (WiDR cells, MTT) is on record as “exhibited cytotoxic activity”. In addition, the entries for the “SI (selectivity index)” value in the series with WiDR cells and in the series with WiDR cells (listed as compound 5) were 66.39 and 66.40, respectively.
In the case of `COc1cccc2c1C(=O)c1c(O)c3c(c(O)c1C2=O)C[C@@](O)(C(=O)CO)C[C@@H]3O[C@H]1C[C@H](N)[C@H](O)[C@H](C)O1` [Doxorubicin, doxorubicin, reference compound], the IC50 came to 3.04 ± 0.184 µM with WiDR cells (read-out: IC50 (µM) WiDR) and 1.65 ± 0.19 µg/mL in the series with WiDR cells (read-out: IC50 (µg/mL) WiDR). In addition, in the series on WiDR cells, the “SI (selectivity index)” value came to 49.38.
